Consider two compounds from paper PMC4529374 (Pharmaceutical research, 2015).

Converted amounts (≈) assume the structure as drawn.

Series [1] is described as follows: EFdA/CSIC stability in the film polymer solution. It is filed as physicochemical. The settings on record: 25°C/65% R.H. and 40°C/75% R.H., 4 weeks. The procedure, abridged:
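Drug-loaded aqueous PVA (7%, w/w) film-casting solution, about 0.5 ml per vial, was sealed against evaporation and light. EFdA: Zorbax C18, 0.4% phosphoric acid/methanol gradient, 0.8 ml/min, UV 260 nm. CSIC: Gemini C18, acetonitrile-0.075% TFA (40:60), 1.2 ml/min, UV 302 nm.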

Series [2] in a line: In vitro cytotoxicity, MTT assay. The class given is cell-based. The settings on record: human, HEC-1A cells. The procedure, abridged:
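HEC-1A cells were grown in McCoy's 5A with 10% FBS and penicillin/streptomycin at 37°C, 5% CO2, then seeded at 1×10⁴ cells/well. After 24 h, free drug (5 ng/ml–50 µg/ml) or film at the equivalent dose, or placebo film, was added for 24 h. MTT (5 mg/ml stock) was added in fresh medium for 3 h at 37°C. Formazan was dissolved in DMSO and absorbance read at 595 nm.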

Series [3] in a line: CSIC solubility in water and solubilizer solutions. The settings on record: water. It is filed as physicochemical. The procedure, abridged: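 Excess CSIC was rotated at moderate speed in the solubilizer solutions at ambient temperature for 120 h. The mixture was filtered through a 0.2 µm membrane, and the filtrate was assayed by HPLC. HPLC conditions: Gemini C18 column, isocratic acetonitrile-0.075% (v/v) TFA (40:60) at 1.2 ml/min, UV detection at 302 nm, room temperature, total peak area against a linear least-squares calibration. LOQ was 0.5 µg/ml.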

Series [4] relates to HIV-1. The settings on record: read-out: EC50 of CSIC; cited from earlier work.

Turning to `C#C[C@]1(CO)O[C@@H](n2cnc3c(N)nc(F)nc32)C[C@@H]1O` [EFdA, 4’-ethynyl-2-fluoro-2’-deoxyadenosine], the “loss of drug content in film polymer solution” value in series [1] is “No loss of drug content”. For the same compound, the cytotoxic concentration (CC50) at 24 h in series [2] was greater than 50 µg/mL.

Consider `NC(=O)c1[nH]c2ccc(Cl)cc2c1S(=O)(=O)c1ccccc1` [CSIC, 5-chloro-3-phenylsulfonylindole-2-carboxamide], for which the “loss of drug content in film polymer solution” value in series [1] is given as “No loss of drug content”. The compound also yielded a solubility in series [3] of less than 0.5 µg/mL. In addition, in series [4], the EC50 is 1.2 nM. Besides, the half-maximal cytotoxic concentration (CC50) at 24 h in series [2] worked out at 11.4 ± 2.8 µg/mL (≈ 34.1 µM).
